Screens: PubChem, Sanford-Burnham Center for Chemical Genomics
An excerpt weighted towards active compounds, which were near 1.8% of everything screened.
LMPTP inh = LMPTP (human) inhibition | P24666 | recombinant LMPTP-A, OMFP fluorogenic substrate, fluorescence intensity | inhibition, % at 20 µM | actives 0.22% (n = 360,000) | AID 651560;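 active means compounds that cut the enzyme signal by at least half of the control window in the single-dose screen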;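 further: plate controls were DMSO wells with enzyme plus substrate for no effect and substrate without enzyme for full effect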
Target sequence (P24666 whole entry, looked up): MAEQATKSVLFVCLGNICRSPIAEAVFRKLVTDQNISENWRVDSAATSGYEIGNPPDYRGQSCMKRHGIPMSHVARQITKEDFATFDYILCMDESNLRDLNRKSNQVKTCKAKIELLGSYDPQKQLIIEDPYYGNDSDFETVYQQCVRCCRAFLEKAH
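Test system: LMPTP-A phosphatase enzyme; input: 0.625 nM LMPTP-A final; reagent: OMFP substrate, 400 µM final; compound dosing: 20 µM single dose, 3% DMSO; incubation: 50 min dark incubation at room temperature; measured by: endpoint fluorescence intensity from OMFP dephosphorylation; measure: % inhibition relative to no-enzyme and uninhibited control wells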
Scp1 inh = blocks human Scp-1 phosphatase activity. actives 0.88% (n = 340,000). Recombinant Scp1, phosphopeptide, malachite green phosphate absorbance. AID 493091. Q9GZU7. inhibition, % at 20 µM;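 active means inhibition above about 50% at 20 µM, limit read from the data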;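 further: plate controls were DMSO wells with enzyme for no effect and wells lacking enzyme for full effect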
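Test system – truncated SCP-1 phosphatase (76-261aa) · Reagent – Phosphorylated 17-residue peptide substrate · Incubation – 45 min room-temperature reaction, 5 min colour, 30 min stabiliser · Detection – colorimetric phosphate reagent with accelerator and stabiliser, absorbance at 630 nm · Measure – % inhibition at 20 µM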
HKDC1 inh = inhibitors of human hexokinase HKDC1; actives 0.16% (n = 340,000); recombinant HKDC1, G6PDH/diaphorase resazurin coupled fluorescence; inhibition, % at 20 µM; AID 493160; Q2TB90;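 active means inhibition above about 35% when tested at 20 µM, limit read from the data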;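 further: plate controls were DMSO wells with enzyme for no effect and DMSO wells lacking enzyme for full effect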
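Test system: HK5 enzyme. Quantity: 5 µg/mL HK5 final. Reagent: glucose and ATP substrates. Schedule: 90 min reaction incubation at room temperature, dark. Technique: resazurin-to-resorufin fluorescence via G6PDH and diaphorase coupling, 525/613 nm. Control set: DMSO wells with and without enzyme mix.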
DNMT1 inh = blocks human DNA methyltransferase DNMT1; actives 0.83% (n = 360,000); P26358; AID 588458; DNMT1 molecular beacon, Hinp1I cleavage, fluorescence; inhibition (reported as % activation of signal), % at 10 µM; in the data active means inhibition above about 50%
SUMO1 PPI mod = alters human SUMO1 binding to SIM partners. P63165. SUMO1 binding to a labelled peptide, TR-FRET, 1 h. inhibition, % at 20 µM. actives 0.33% (n = 360,000). AID 602429; in the data active means inhibition above about 37%
STEP block = blocks human striatal-enriched tyrosine phosphatase. P54829. recombinant STEP, OMFP fluorogenic substrate, fluorescence. inhibition, % at 20 µM. actives 0.25% (n = 360,000);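 active means inhibition at 20 µM, scaled per plate between control wells, above about 37%, limit read from the data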;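 further: 0% = DMSO with enzyme and substrate and 100% = substrate only without enzyme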
Target sequence (P54829 whole entry, looked up): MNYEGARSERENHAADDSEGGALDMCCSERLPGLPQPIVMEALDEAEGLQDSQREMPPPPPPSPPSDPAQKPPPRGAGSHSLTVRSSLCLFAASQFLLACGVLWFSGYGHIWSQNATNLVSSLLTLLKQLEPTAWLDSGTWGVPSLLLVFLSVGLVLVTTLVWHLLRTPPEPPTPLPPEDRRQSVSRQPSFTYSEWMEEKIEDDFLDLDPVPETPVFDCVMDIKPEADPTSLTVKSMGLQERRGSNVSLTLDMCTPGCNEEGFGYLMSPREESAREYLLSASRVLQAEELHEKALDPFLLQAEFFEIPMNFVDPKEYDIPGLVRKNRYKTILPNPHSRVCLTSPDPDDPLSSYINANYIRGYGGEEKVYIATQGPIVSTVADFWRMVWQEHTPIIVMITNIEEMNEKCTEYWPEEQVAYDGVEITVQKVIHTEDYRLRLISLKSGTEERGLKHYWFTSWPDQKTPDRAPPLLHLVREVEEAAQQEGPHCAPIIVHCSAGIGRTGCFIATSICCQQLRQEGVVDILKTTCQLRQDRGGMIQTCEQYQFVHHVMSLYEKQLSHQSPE
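System: isolated STEP enzyme; schedule: 20 min enzyme reaction at room temperature, protected from light; medium: Bis-Tris buffer pH 6.0, 2.5 mM DTT, 0.005% Tween 20; signal: fluorescence, 480/540 nm; dosing: single compound dose of 20 µM, 1% DMSO final; also added: OMFP substrate, 25 µM final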
DNMT1 inh conf = confirmation of human DNMT1 inhibitors | shares compounds with DNMT1 inh | DNMT1 molecular beacon HinP1I cleavage, fluorescence | inhibition, % at 10 µM | actives 8% (n = 2,300) | AID 602385;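 active means average inhibition of at least 30% in the single-concentration confirmation test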
DNMT1 interf = counter-screen for DNMT1 inhibitors: spectral interference; shares compounds with DNMT1 inh; DNMT1 molecular beacon spectral interference counterscreen, fluorescence 485/520; activation (fluorescence interference), % at 10 µM; actives 1% (n = 2,300);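 active means activation of at least 30% at 10 µM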;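 further: DNMT1 catalytic domain with a HinP1I cleavage step and a FAM/dabcyl DNA beacon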
* = called active by the depositor; . = no result given.

SMILES | LMPTP inh | Scp1 inh | HKDC1 inh | DNMT1 inh | SUMO1 PPI mod | STEP block | DNMT1 inh conf | DNMT1 interf
O=C(Nc1ccncc1)c1cc2ccccc2cc1O | 4 | -5 | 22 | -5 | -6 | 2 | . | .
Cc1ccc2nc(/C(C#N)=C\c3ccc(Oc4ccc([N+](=O)[O-])cn4)cc3)[nH]c2c1 | 0 | 11 | -9 | 54* | -13 | 1 | 6 | 3
CCOC(=O)C1=C(Nc2ccc(OC)cc2)C(N)=NC1=N | 0 | . | . | -2 | -37 | -2 | . | .
Cn1c(NCCc2ccncc2)nc2cc(-c3ccccc3)sc2c1=O | 3 | . | . | -5 | -6 | 1 | . | .
O=C1C2CC=C(Cl)CC2C(=O)N1CCCCCCN1C(=O)C2CC=C(Cl)CC2C1=O (centres undefined) | 4 | 71* | -7 | 61* | 24 | 5 | 10 | 0
Cc1ccccc1C(=O)Nc1ccnn1C1CCN(C(C)Cc2ccccc2F)CC1 (centres undefined) | -1 | -3 | -5 | 2 | -3 | -2 | . | .
C/C=C(\C)C(=O)NCCN1C2=NC[C@@H](Cc3ccccc3)N2C[C@@H]1Cc1ccc(OC)cc1 | 1 | 1 | -2 | -3 | -27 | 6 | . | .
COc1ccc(/C=C2\CCc3ccccc3C2=O)cc1O | 5 | -10 | 19 | 0 | -22 | 2 | . | .
CN(C)c1ccc(/C=C2\SC(=O)N(CC(O)Cn3c4ccccc4c4ccccc43)C2=O)cc1 (centres undefined) | 4 | -1 | -6 | -8 | -1 | 0 | . | .
CC(C)Oc1ccc(CN2CCC2(C)C(=O)Nc2cnc3ccccc3c2)cc1 (centres undefined) | 2 | . | . | 2 | -6 | 4 | . | .
CC(C)C[C@@H]1Cc2[nH][nH]c(=O)c2[C@H](C(C)C)O1 | -1 | . | . | . | 10 | . | . | .
Cc1ccc(-n2nc3ccc(NC(=O)c4cccc([N+](=O)[O-])c4C)cc3n2)cc1 | 2 | -1 | -5 | 63* | -1 | 1 | 4 | 3
O=C(N/N=C/c1cc(Br)c(O)c(Br)c1O)c1ccc2c(c1)OCCO2 | -1 | 7 | -22 | 10 | -11 | 7 | . | .
O=C(CCNS(=O)(=O)c1cccc(Cl)c1)OCC(=O)N1CCN(C(=O)c2ccco2)CC1 | -1 | 17 | 4 | -2 | 1 | 1 | . | .
O=C(C[C@H]1C/C=C\C[C@H](NC(=O)OCC2c3ccccc3-c3ccccc32)C(=O)OC[C@H](Cc2ccccc2)NC1=O)N[C@H](CO)Cc1ccccc1 | 0 | -4 | 2 | 51* | 1 | -4 | 3 | -3
CCc1ccc(NC(=O)Cn2c(=O)c3cccn3c3ccccc32)cc1 | 1 | -7 | -3 | 55* | -1 | 3 | 5 | 1
CCCCCn1c(N)c(-c2nc3ccccc3o2)c2c([N+](=O)[O-])nn(CC)c(=O)c21 | 56* | 102* | 21 | 95* | 11 | 38 | 2 | 1
CCCCn1nnnc1C(c1cc2ccccc2o1)N(Cc1ccccc1)Cc1ccccc1 (centres undefined) | 1 | . | . | . | -4 | . | . | .
COC(=O)[C@@]1(C)CC[C@]2(C)CC[C@@]3(C)C(=CC(=O)C4[C@@]5(C)CC[C@H](O)C(C)(C)[C@@H]5CC[C@]43C)[C@H]2C1 (some centres undefined) | 1 | 0 | -3 | 53* | -5 | 0 | -1 | 2
CC(=C\C(=O)O)/C(=C/c1ccc(C)o1)C(=O)O | -2 | 56* | 1 | 78* | -1 | -1 | 9 | 14
CCN(c1ccccc1)S(=O)(=O)c1cc(NC(=O)CSc2n[nH]c(=O)[nH]c2=O)ccc1Cl | 0 | 0 | -1 | 65* | 4 | 0 | 3 | 8
O=C(CSc1ncn(-c2ccccc2)n1)Nc1nc2ccccc2s1 | 0 | 3 | 1 | -4 | 1 | -4 | . | .
Cc1sc(NC(=O)c2cc(-c3ccc(Cl)cc3)nc3ccccc23)c(C(N)=O)c1C | 14 | 2 | -2 | 61* | 0 | 3 | 0 | -7
Cc1c(C)c2cc(Cl)c(OCC(=O)Nc3ccccn3)cc2oc1=O | -1 | . | . | 65* | 71* | -2 | 3 | 4
CCN1/C(=C\C=C2\C(=O)N(c3ccccc3)C(=S)N2C)Sc2ccccc21 | 16 | 14 | 4 | 55* | -20 | 7 | 2 | 0
SMILES | LMPTP inh | Scp1 inh | HKDC1 inh | DNMT1 inh | SUMO1 PPI mod | STEP block | DNMT1 inh conf | DNMT1 interf
O=C(NCc1cc(C(F)(F)F)ccc1Cl)c1cccc2c1C(=O)c1ccc(N3CCCCC3)cc1S2(=O)=O | 1 | 8 | -3 | 32 | -24 | -6 | . | .
O=C(Cc1ccccc1)Nc1cccc(N2CCCC2)c1 | 16 | -11 | -3 | 78* | 0 | -1 | 1 | 3
CC(C)C[C@H]1CNC(=O)C(=O)N1C[C@H]1CCCN1C[C@H](CC(C)C)N1C[C@H](Cc2ccccc2)N(CCc2ccccc2)C(=O)C1=O | 1 | . | . | -9 | 0 | -2 | . | .
CC1=C(C(=O)N2CCCCCC2)CC(CC(=O)NCc2ccco2)C(=O)N1Cc1ccccc1 (centres undefined) | -2 | . | . | 8 | -2 | 0 | . | .
O=C(Cn1c(=O)oc2cc(S(=O)(=O)N3CCCC3)ccc21)Nc1ccccn1 | -1 | . | . | -3 | 2 | -2 | . | .
O=C(NC1=C(Nc2ccc(Cl)cc2)C(=O)c2ccccc2C1=O)c1ccccc1 | 3 | -7 | 5 | -23 | -24 | 4 | . | .
C#CCn1c(=NC(=O)c2cccs2)sc2cccc(OC)c21 | 11 | 17 | 9 | 58* | -5 | 2 | 3 | 33*
Cc1ccc(NC(=O)C2(C)CCN2C(=O)Cc2cc(F)ccc2F)cc1 (centres undefined) | 2 | . | . | 48 | 6 | -8 | . | .
COc1ccc(NS(=O)(=O)c2cccc(C(=O)N/N=C/c3ccc4c(c3)OCCO4)c2)cc1 | -1 | -4 | -6 | 60* | 4 | -3 | 4 | 1
O=C(CC1SCCNC1=O)NCc1ccccc1 (centres undefined) | -1 | . | . | -1 | -3 | 2 | . | .
CC(C)[C@H](NC(=O)[C@H](Cc1ccccc1)n1c(=O)[nH]c2ccccc2c1=O)C(=O)N1CCC[C@@H]1C(=O)O | 1 | 1 | -6 | 82* | 3 | 2 | -1 | 2
Cc1cc(O)cc(C)c1NS(=O)(=O)c1ccc2ccccc2c1 | 0 | -4 | 1 | -8 | -7 | -2 | . | .
O=C(Cc1ccc(Cl)cc1)Nc1ccc(NC(=O)c2ccccc2)cc1 | 16 | 3 | -3 | 56* | 1 | 1 | 3 | 6
O=C(COC(=O)Cc1ccsc1)Nc1ccc(Cl)c(S(=O)(=O)N2CCOCC2)c1 | 0 | -5 | -9 | 77* | -2 | -2 | 1 | 3
N#Cc1ccc(-c2ccccc2)nc1SCC(=O)c1cc2ccccc2oc1=O | 2 | -6 | -5 | 70* | -1 | 2 | 1 | 5
